Results reported in ChEMBL document CHEMBL5653613 (Mol Cancer Ther, 2013).
Activity calls are given as the source filed them. The rule behind the calls is not given here.

Experiments:
T47D [1] = experiment: Inhibition of cell growth of human T47D cells at 5 uM; format: functional, cell-based; conditions: time <= 48.0 hrs, TDE = time-dependent effect
MCF7 [2] = experiment: Induction of apoptosis in human MCF7 cells assessed as necrotic cells at 5 umol/L incubated for 3 days by Annexin V/PI staining based flow cytometry (reference value: 0.4 %); format: functional; conditions: dose 5 µmol/L; time 3 day; at 5 µM
T-47D (Homo sapiens) = experiment: Disruption of microtubule dynamics in human T-47D cells at 5 umol/L incubated upto 72 hrs by immunofluorescence staining based analysis; conditions: dose 5.0 µmol/L
ZR-75-1 [3] = experiment: Induction of polyploidy in human ZR-75-1 cells with RON-/- at 5 umol/L incubated for 72 hrs followed by media replacement without compound measured upto 10 days by microscopic analysis; format: functional, cell-based; conditions: dose 5.0 µmol/L
ZR-75-1 [4] = experiment: Inhibition of cell proliferation of human ZR-75-1 cells with RON-/- at 5 umol/L incubated for 72 hrs followed by media replacement without compound measured upto 10 days by microscopic analysis; format: functional, cell-based; conditions: dose 5.0 µmol/L
ZR-75-1 [5] = experiment: Induction of polyploidy in human ZR-75-1 cells assessed as cells with 2N chromosome contents at 5 uM incubated for 72 hrs by PI staining based flow cytometry (reference value: 48); format: functional
ZR-75-1 [6] = experiment: Inhibition of clonogenic growth in human ZR-75-1 cells incubated for 10 days by Hema-3 staining based microscopy; format: functional, cell-based; conditions: dose 1-5 µmol/L, time 10.0 day
How it was run: (§1)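 Colonies were stained with Hema-3, photographed under a microscope with a CCD camera, counted in duplicate, and expressed as % of control. Results are shown from 1 of 2 experiments.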

[7] = Effect on cisplatin resistance in human ZR-75-1 cells with compound-induced polyploidy assessed as change in cisplatin-induced cytotoxicity by measuring increase in cisplatin IC50 at 5 umol/L preincubated for 72 hrs followed by compound washout and subsequent cisplatin treatment for 72 hrs by MTS assay; format: functional, cell-based
T47D [8] = experiment: Induction of polyploidy in human T47D cells with RON-/- at 5 umol/L incubated for 72 hrs by microscopic analysis; format: functional, cell-based; conditions: dose 5.0 µmol/L
How it was run: (§2)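 Cells (2 106 per 60-mm dish) transiently transfected for 48 hours with 1 nmol/L scrambled or RON-specific siRNA, with knockdown confirmed by anti-RON Western blot. […] Polyploidy monitored and photographed by microscopy, with untransfected and scrambled-siRNA cells as comparators.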

MCF7 [9] = experiment: Induction of polyploidy in human MCF7 cells assessed as cells with 2N chromosome contents at 5 uM incubated for 72 hrs by PI staining based flow cytometry (reference value: 52); format: functional
T47D [10] = experiment: Inhibition of clonogenic growth in human T47D cells incubated for 10 days by Hema-3 staining based microscopy; format: functional, cell-based; conditions: dose 1-5 µmol/L, time 10.0 day; how it was run: as §1
ZR-75-1 [11] = experiment: Induction of apoptosis in human ZR-75-1 cells assessed as necrotic cells at 5 umol/L incubated for 3 days by Annexin V/PI staining based flow cytometry (reference value: 0.7 %); format: functional; conditions: dose 5 µmol/L; time 3 day; at 5 µM
ZR-75-1 [12] = experiment: Induction of polyploidy in human ZR-75-1 cells with RON-/- by microscopic analysis; format: functional, cell-based; how it was run: as §2
ZR-75-1 [13] = experiment: Cytotoxicity against human ZR-75-1 cells at 1 to 2.5 umol/L incubated for 72 hrs by MTS assay; format: functional, cell-based; conditions: dose 1-2.5 µmol/L
ZR-75-1 [14] = experiment: Induction of polyploidy in human ZR-75-1 cells at 5 umol/L incubated for 72 hrs by microscopic analysis relative to control; format: functional; conditions: dose 5 µmol/L, at 5 µM
How it was run: (§3)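 Cells stained with Hema-3 and photographed under a light microscope with CCD camera. Polyploid cells scored as percent of the population.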

MCF7 [15] = experiment: Induction of apoptosis in human MCF7 cells assessed as early cells at 5 umol/L incubated for 3 days by Annexin V/PI staining based flow cytometry (reference value: 0.1 %); format: functional; conditions: dose 5 µmol/L; time 3 day; at 5 µM
[16] = Cmax in athymic mouse xenografted with human GTL-16 cells upto 50 mg/kg, po qd for 14 days consecutively; format: ADME, organism-based; conditions: in vivo, time 14 day
ZR-75-1 [17] = experiment: Induction of polyploidy in human ZR-75-1 cells assessed as cells with 16N chromosome contents at 5 uM incubated for 24 hrs by PI staining based flow cytometry (reference value: 0); format: functional
T47D [18] = experiment: Induction of polyploidy in human T47D cells assessed as cells with 4N chromosome contents at 5 uM incubated for 48 hrs by PI staining based flow cytometry (reference value: 35); format: functional
T47D [19] = experiment: Induction of polyploidy in human T47D cells assessed as cells with 8N chromosome contents at 5 uM incubated for 72 hrs by PI staining based flow cytometry (reference value: 0); format: functional
MCF7 [20] = experiment: Induction of polyploidy in human MCF7 cells assessed as cells with 16N chromosome contents at 5 uM incubated for 48 hrs by PI staining based flow cytometry (reference value: 0); format: functional
T47D [21] = experiment: Induction of cell death of human T47D cells with RON-/- at 5 umol/L incubated for 72 hrs followed by media replacement without compound measured upto 10 days by microscopic analysis; format: functional, cell-based; conditions: dose 5.0 µmol/L
T47D [22] = experiment: Induction of polyploidy in human T47D cells assessed as cells with 16N chromosome contents at 5 uM incubated for 72 hrs by PI staining based flow cytometry (reference value: 0); format: functional
MCF7 [23] = experiment: Induction of polyploidy in human MCF7 cells assessed as cells with 4N chromosome contents at 5 uM incubated for 24 hrs by PI staining based flow cytometry (reference value: 36); format: functional
MCF7 [24] = experiment: Induction of polyploidy in human MCF7 cells assessed as cells with 4N chromosome contents at 5 uM incubated for 72 hrs by PI staining based flow cytometry (reference value: 36); format: functional
T47D [25] = experiment: Cytotoxicity against human T47D cells at 1 to 2.5 umol/L incubated for 72 hrs by MTS assay; format: functional, cell-based; conditions: dose 1-2.5 µmol/L
T47D [26] = experiment: Disruption of microtubule dynamics in human T47D cells assessed as lack of metaphase equatorial alignment at 5 umol/L incubated for 24 hrs by immunofluorescence staining based analysis; format: functional, cell-based; conditions: dose 5.0 µmol/L
How it was run: (§4)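 T-47D cells (1 × 10^6/dish) in RPMI-1640 with 5% FBS were treated with or without 5 µmol/L for 24, 48 and 72 h. Cells were fixed in cold acetone and stained with mouse anti-α-tubulin or anti-γ-tubulin, then an FITC anti-mouse IgG secondary, plus DAPI. Fluorescence microscopy, 200× magnification.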

T47D [27] = experiment: Disruption of microtubule dynamics in human T47D cells assessed as lack of chromosomal segregation at 5 umol/L incubated for 24 hrs by immunofluorescence staining based analysis; format: functional, cell-based; conditions: dose 5.0 µmol/L; how it was run: as §4
T47D [28] = experiment: Induction of polyploidy in human T47D cells assessed as cells with 2N chromosome contents at 5 uM incubated for 48 hrs by PI staining based flow cytometry (reference value: 48); format: functional
T47D [29] = experiment: Induction of polyploidy in human T47D cells with RON-/- at 5 umol/L incubated for 72 hrs followed by media replacement without compound measured upto 10 days by microscopic analysis; format: functional, cell-based; conditions: dose 5.0 µmol/L
T47D [30] = experiment: Induction of apoptosis in human T47D cells assessed as early cells at 5 umol/L incubated for 3 days by Annexin V/PI staining based flow cytometry (reference value: 0.8 %); format: functional; conditions: dose 5 µmol/L; time 3 day; at 5 µM
ZR-75-1 [31] = experiment: Induction of polyploidy in human ZR-75-1 cells assessed as cells with 8N chromosome contents at 5 uM incubated for 24 hrs by PI staining based flow cytometry (reference value: 0); format: functional
T47D [32] = experiment: Disruption of microtubule dynamics in human T47D cells assessed as absence of functional bipolar spindle assembly at 5 umol/L incubated for 24 hrs by immunofluorescence staining based analysis; format: cell-based; conditions: dose 5.0 µmol/L; how it was run: as §4
ZR-75-1 [33] = experiment: Induction of polyploidy in human ZR-75-1 cells at 10 umol/L incubated for 72 hrs by microscopic analysis relative to control; format: functional; conditions: dose 10 µmol/L, at 10 µM; how it was run: as §3

CCOc1ccn(-c2ccc(F)cc2)c(=O)c1C(=O)Nc1ccc(Oc2ccnc(N)c2Cl)c(F)c1 [BMS-777607]
inhibition (T47D [1]): Tde | Activity (MCF7 [2]): 0.5% | Activity (T-47D (Homo sapiens)): Active | Activity (ZR-75-1 [3]): Active | inhibition (ZR-75-1 [4]): inactive | Activity (ZR-75-1 [5]): 5 | inhibition (ZR-75-1 [6]): Dose-Dependent Effect | IC50 [7]: 3.4 nM | Activity (T47D [8]): Active | Activity (MCF7 [9]): 12 | inhibition (T47D [10]): Dose-Dependent Effect | Activity (ZR-75-1 [11]): 1.8% | Activity (ZR-75-1 [12]): Active | Activity (ZR-75-1 [13]): inactive | Activity (ZR-75-1 [14]): 82% | Activity (MCF7 [15]): 0.2% | Cmax [16]: 43.7 µM | Activity (ZR-75-1 [17]): 5 | Activity (T47D [18]): 22 | Activity (T47D [19]): 21 | Activity (MCF7 [20]): 0 | Activity (T47D [21]): inactive | Activity (T47D [22]): 18.5 | Activity (MCF7 [23]): 45.5 | Activity (MCF7 [24]): 41 | Activity (T47D [25]): inactive | Activity (T47D [26]): Active | Activity (T47D [27]): Active | Activity (T47D [28]): 7.4 | Activity (T47D [29]): Active | Activity (T47D [30]): 2.2% | Activity (ZR-75-1 [31]): 14 | Activity (T47D [32]): Active | Activity (ZR-75-1 [33]): 88%
